A selection: hits, their analogues and other compounds. The true share with any hit is near 4.6%.
Arbovirus inh – blocks arbovirus infection; arbovirus infection cell-based antiviral screen; inhibition, % at 10 µM; 200,000 compounds, 0.37% hits; AID 1251; in the data active = inhibition above about 30%
Hck-Nef inh – blocks Nef-activated human Hck kinase; P08631; inhibition, % at 20 µM; Recombinant Hck-YEEI plus Nef, Z-Lyte FRET kinase assay; 220,000 compounds, 0.68% hits;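 active = Hck-Nef kinase inhibition above about 50%, limit read from the data; inactive = inhibition below that limit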;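 also: 0% = DMSO with Hck plus Nef and 100% = Hck alone without Nef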
Target sequence (P08631 whole entry, looked up): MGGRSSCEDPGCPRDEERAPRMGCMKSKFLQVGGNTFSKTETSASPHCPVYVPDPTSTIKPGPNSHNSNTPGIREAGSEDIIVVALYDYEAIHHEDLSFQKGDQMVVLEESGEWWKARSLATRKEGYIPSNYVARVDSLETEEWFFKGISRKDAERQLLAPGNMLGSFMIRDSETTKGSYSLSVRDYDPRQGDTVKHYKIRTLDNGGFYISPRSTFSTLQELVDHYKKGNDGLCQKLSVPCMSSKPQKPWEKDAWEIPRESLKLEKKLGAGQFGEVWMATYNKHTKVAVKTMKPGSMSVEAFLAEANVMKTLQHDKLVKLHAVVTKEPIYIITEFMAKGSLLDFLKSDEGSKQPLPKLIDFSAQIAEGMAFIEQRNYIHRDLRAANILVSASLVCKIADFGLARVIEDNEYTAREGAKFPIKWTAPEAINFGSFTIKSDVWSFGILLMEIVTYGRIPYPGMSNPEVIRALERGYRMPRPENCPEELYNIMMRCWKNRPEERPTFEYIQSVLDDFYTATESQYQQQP
WT yeast gro inh – growth inhibition of WT yeast, mitochondrial fusion screen. mitochondrial fusion phenotypic screen, WT strain. inhibition, % at 10 µM. 190,000 compounds, 2.1% hits. AID 1362; in the data active = inhibition above about 58%; tested in S. cerevisiae
RAM network inh – blocks the yeast RAM network. S. cerevisiae dse1pr::URA3 reporter, 5-FOA growth OD615, 2 d; analog-sensitive cbk1-as2 kinase mutant strain. inhibition, % at 50 µM. 190,000 compounds, 1.8% hits;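 active = inhibition above a set limit, 3 SD over mean compound inhibition, cut at about 8.4% in these data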;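 also: 0% = DMSO-only wells with no growth and 100% = 10 µM 1-NA-PP1 full growth; inhibition rescues growth on 5-FOA so higher OD means more RAM inhibition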
Biofilm kill mix – mixtures killing C. albicans biofilm; AID 1242; 120,000 compounds, 0.02% hits; C. albicans biofilm persisters + clotrimazole, fluorescence viability; primary screen in compound mixtures of four per well; inhibition, % at 7.6 µM;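 active = inhibition above 30.3% in the primary screen of four-compound pools, then above 30% when the compound was retested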;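 also: compounds exposed to preformed 24 h biofilms for 48 h; 0% = untreated biofilm control and 100% = clotrimazole plus chlorhexidine kill blank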
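Assay system: C. albicans biofilms / Medium: RPMI/MOPS medium, pH 7.0 / Schedule: biofilm formation 24 h, compound exposure 48 h, 37 °C / Measured by: Alamar Blue fluorescence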
p47phox inh – p47phox (human) inhibition | inhibition, % at 24.7 µM | 220,000 compounds, 0.53% hits | AID 1274 | p47phox/p22phox peptide binding, fluorescence polarization, 2 h | P14598;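 active = inhibition above about 30%, limit read from the data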;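 also: 0% = p47phox with labelled peptide and 100% = labelled peptide alone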
* marks the source's active call; other numbers are inactive results; nt = no result given.

SMILES	Arbovirus inh	Hck-Nef inh	WT yeast gro inh	RAM network inh	Biofilm kill mix	p47phox inh
O=C(NC1CCS(=O)(=O)C1)c1ccc(-c2ccc(Br)cc2)o1 (stereo not given)	0	0	82*	4	nt	-5
Cc1nn(C)c(C)c1S(=O)(=O)N1CCC(CO)(CC2CCCCO2)CC1 (stereo not given)	-2	9	-5	1	15	1
Cc1ccc(C2CCN(C(=S)NC(C)(C)C)C2)cc1 (stereo not given)	1	5	37	1	22	1
COc1ccc(OC)c(NC(=O)CSc2nc3ccccc3c3nc4ccccc4n23)c1	-8	2	-4	1	12	79*
CC(Sc1nc(-c2ccccc2)cc(C(F)(F)F)n1)C(=O)N1CCCCC1 (stereo not given)	1	2	-25	3	nt	5
CS(=O)(=O)c1ccc2nc(NC(NC(=O)c3ccco3)(C(F)(F)F)C(F)(F)F)sc2c1	5	-7	-17	2	nt	-11
Cc1ccc(Oc2ccc(Cl)cc2NC(=O)c2ccc(F)cc2F)cc1	-15	1	13	8.9*	11	0
Oc1ccc(N=Nc2c(O)ccc3ccccc23)cc1	-12	0	98*	5	nt	-38
Cc1ccc(-n2cc(CN3CCC(CO)(Cc4cccc(C(F)(F)F)c4)CC3)cn2)cc1	-32	-2	93*	1	17	-6
O=C(CN1C(=O)NC2(CCSC2)C1=O)NCc1ccccc1 (stereo not given)	-1	22	-8	2	-7	-7
COc1ccc(-c2cc(C)nc3c(-c4ccccc4)cnn23)cc1	4	-12	-5	9.0*	2	-18
N#Cc1sc2nc(C3CC3)cc(-c3ccccc3)c2c1N	2	3	-27	3	9	-6
O=C(CCC1CCCCC1)Nc1ccccc1C(=O)N1CCOCC1	3	-11	7	0	-4	0
CN1CCN(CC(O)(c2ccc(Cl)cc2)c2ccc(Cl)cc2)CC1	-29	-8	82*	2	19	-5
S=C(NCc1ccccc1Cl)NC1CCCC1	10	6	53	-1	-7	-21
c1ccc(-c2ccc(-c3nccc4ccccc34)[nH]2)cc1	nt	57*	nt	nt	17	-72
Cc1ccc(-c2nc3ccc([N+](=O)[O-])cc3[nH]2)cc1	16	22	16	0	6	-14
CCN(CC)c1ccc(C2C(C(=O)OC(C)C)C(=O)CC(C)(O)C2C(=O)OC(C)C)cc1 (stereo not given)	5	10	-5	0	nt	-4
O=C(c1cccs1)n1nc(-c2ccccc2)nc1NCc1ccc(F)cc1	6	-13	-6	8.6*	nt	-4
CCOC(=O)C1(CCCc2ccccc2)CCN(C(=O)C2CCCN(C(N)=O)C2)CC1 (stereo not given)	1	-6	12	-1	9	10
O=C1CSC(=NC2CCCCC2)N1	-1	1	84*	0	nt	-18
COc1cc2c(cc1OC)C(c1cccs1)N(C(=S)NC(C)C)CC2 (stereo not given)	0	21	7	2	15	-15
O=C(COC(=O)C1c2ccccc2Oc2ccccc21)Nc1ccc2c(c1)OCO2	-3	2	1	5	nt	-19
Cn1ccnc1SCC(=O)Nc1cc(C(F)(F)F)ccc1N1CCOCC1	6	5	8	1	nt	-11
COC(=O)c1ccc(Cl)c(-c2ccc(/C=N/NC(=O)Nc3ccccc3)o2)c1	6	2	8	9.0*	nt	-4
SMILES	Arbovirus inh	Hck-Nef inh	WT yeast gro inh	RAM network inh	Biofilm kill mix	p47phox inh
O=c1cc(CSc2nnnn2-c2ccccc2)nc(Nc2ccc(F)cc2)[nH]1	31*	2	2	3	nt	-13
COc1ccc(Cn2c(-c3ccc(OC)cc3)nc3ccccc32)cc1	-19	9	55	-1	4	0
Nc1ccc(S(=O)(=O)Nc2ccc(Cl)nn2)cc1	nt	13	nt	nt	23	-4
C=CCn1c(-c2cccs2)nc2ccccc21	14	2	-1	0	nt	-10
Cc1cccnc1NC(=S)NCCc1ccccc1	5	19	61*	-1	27	0
CCOC(=O)CSc1ccc(S(=O)(=O)N2CCCC2)cc1[N+](=O)[O-]	1	30	0	1	11	-7
CCNc1nc(NC(C)(C)C)nc(N2CCCCC2)n1	-7	-4	78*	0	1	0
C=C(C)c1cccc(C(C)(C)NC(=O)N(C)C2CCN(C)CC2)c1	2	15	17	1	19	110*
Cn1c(N)c(C(=O)COC(=O)CNS(=O)(=O)c2cccc(Cl)c2)c(=O)n(C)c1=O	7	-6	-7	0	4	-5
COC(=O)c1sc2nc(C)cc(C)c2c1N	-4	17	4	1	-5	6
COC(=O)CN(c1ccccc1)S(=O)(=O)c1cc(Br)ccc1OC	2	-20	16	2	10	3
CNC(=S)Nc1ccc(C)cc1	6	7	-2	0	4	-11
CCOc1ccc(CN2C(=O)CC(=O)N(S(=O)(=O)c3ccc(OCC)cc3)C2=O)cc1	nt	15	nt	nt	25	-27
CC(=O)N(C)c1nnc(-c2cnccn2)s1	7	1	74*	0	nt	-4
CN(CC(=O)Nc1ccc(C#N)cc1)Cc1ccc(Cl)cc1	13	1	29	2	nt	-9
CC(C)(C)n1nnnc1C(c1ccc(F)cc1)N(Cc1ccc(F)cc1)Cc1ccco1 (stereo not given)	-14	-1	59*	7	nt	-26
O=C(NC(=S)Nn1cnc2c(cnn2-c2ccccc2)c1=O)c1ccccc1	-2	2	-2	6	18	-25
Cc1ccccc1NC(=O)C(=Cc1ccc(C(=O)O)cc1)C(=O)Nc1ccccc1C	-1	0	-12	11*	3	-7
Cc1cc(=O)[nH]c(Sc2c(-c3ccccc3)c3ccccc3[nH]c2=O)n1	8	0	-10	8.7*	nt	1
Cc1ccc(C(C)C)c(OCc2ccc(C(=O)N/N=C/c3ccc(O)cc3O)cc2)c1	-37	-1	61*	4	5	-17
Cc1ccc(S(=O)(=O)N(C)CC(=O)O/N=C(\N)c2cccc([N+](=O)[O-])c2)cc1	4	-2	-7	8	nt	3
O=c1c2cn[nH]c2nc(SCc2ccccc2F)n1-c1ccc(Br)cc1	-23	0	79*	4	10	-6
COc1ccc(S(=O)(=O)N/N=c2\oc3c(OC)cccc3cc2S(=O)(=O)c2ccc(C)cc2)cc1OC	6	6	-11	11*	15	nt
CNC(=O)c1cc2c(=O)n3cc(C)ccc3nc2n(C(C)C)c1=N	4	171*	10	2	nt	-9
CC1=NOC(=O)/C1=C/c1ccc(-c2ccc(Cl)cc2)o1	-45	1	75*	3	nt	116*
